Source: ChEMBL document CHEMBL3576847, “Discovery of 1-(3,3-dimethylbutyl)-3-(2-fluoro-4-methyl-5-(7-methyl-2-(methylamino)pyrido[2,3-d]pyrimidin-6-yl)phenyl)urea (LY3009120) as a pan-RAF inhibitor with minimal paradoxical activation and activity against BRAF or RAS mutant tumor cells” (J Med Chem, 2015)
Calls of active or inactive are those of the source. The rule behind the calls is not given here.

Assays:
[1] = target: T1, Serine/threonine-protein kinase B-raf (Homo sapiens, UniProt P15056, V600E); assay: Inhibition of recombinant BRAF V600E mutant (unknown origin) assessed as ADP formation measured for 5 hrs by pyruvate kinase/lactate dehydrogenase coupled assay in presence of ATP, MEK1, NADH
[2] = target: Serine/threonine-protein kinase B-raf (Homo sapiens, UniProt P15056); assay: Inhibition of wild type BRAF (unknown origin) assessed as ADP formation measured for 5 hrs by pyruvate kinase/lactate dehydrogenase coupled assay in presence of ATP, MEK1, NADH
[3] = target: RAF proto-oncogene serine/threonine-protein kinase (Homo sapiens, UniProt P04049); assay: Inhibition of wild type CRAF (unknown origin) assessed as ADP formation measured for 5 hrs by pyruvate kinase/lactate dehydrogenase coupled assay in presence of ATP, MEK1, PEP, NADH
[4] = target: T1, Serine/threonine-protein kinase B-raf; assay: Inhibition of BRAF V600E mutant in human A375 cells assessed as inhibition of ERK phosphorylation measured after 72 hrs by ELISA assay; type: cell-based, A-375
GTPase KRas = GTPase KRas (Homo sapiens, UniProt P01116, G13D); assay: Inhibition of KRAS G13D mutant in human HCT116 cells assessed as inhibition of ERK phosphorylation by ELISA; type: cell-based, HCT-116
In short: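 HCT116 cells (KRAS G13D, BRAF WT; RAF signalling via CRAF) were treated with compound, and the change in cellular phospho-ERK was measured. IC50 was taken as the concentration inhibiting phospho-ERK.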

[5] = target: Vascular endothelial growth factor receptor 2 (Homo sapiens, UniProt P35968); assay: Inhibition of KDR (unknown origin)
[6] = target: Dual specificity mitogen-activated protein kinase kinase; MEK1/2 (Homo sapiens, UniProt P36507+Q02750); assay: Inhibition of MEK (unknown origin)
A-375 [7] = assay: cells; settings: Homo sapiens, A-375, 72 h
HCT-116 [8] = assay: cells; settings: Homo sapiens, HCT-116, 67 h
Mus musculus [9] = assay: In vivo inhibition of BRAF V600E mutant in human A375 cells xenografted in po dosed athymic nu/nu mouse assessed as plasma concentration required to inhibit ERK phosphorylation by 50%; type: functional, A-375
Mus musculus [10] = assay: In vivo inhibition of BRAF V600E mutant in human A375 cells xenografted in po dosed athymic nu/nu mouse assessed as inhibition of ERK phosphorylation by ELISA; type: functional
Mus musculus [11] = assay: In vivo inhibition of BRAF V600E mutant in human A375 cells xenografted in po dosed athymic nu/nu mouse assessed as inhibition of MEK phosphorylation by ELISA; type: functional, organism-based; settings: A-375
Mus musculus [12] = assay: In vivo inhibition of BRAF V600E mutant in human A375 cells xenografted in po dosed athymic nu/nu mouse assessed as plasma concentration required to inhibit ERK phosphorylation by 80%; type: functional, A-375
A-375 [13] = assay: Antitumor activity against human A375 cells expressing BRAF V600E mutant xenografted in athymic nu/nu mouse assessed as tumor regression at 20 to 30 mg/kg, po bid administered for 15 days; type: functional, organism-based
In short: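 Mice bearing A375 (BRAF V600E) or HCT116 (KRAS mutant) xenografts were dosed orally b.i.d. for 15 days. Doses were 20 and 30 mg/kg for A375 and 40 mg/kg for HCT116. Tumor volume and body weight were monitored.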

Mus musculus [14] = assay: Toxicity in athymic nu/nu mouse xenografted with human A375 cells expressing BRAF V600E mutant assessed as body weight loss at 20 to 30 mg/kg, po bid administered for 15 days; type: organism-based, A-375; settings: in vivo, 360 h
In short: (§1)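 Nude mice bearing A375 (BRAF V600E) or HCT116 (KRAS mutant) xenografts given oral b.i.d. doses, 20 and 30 mg/kg (A375) or 40 mg/kg (HCT116), for 15 days; body weight monitored.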

Mus musculus [15] = assay: Toxicity in athymic nu/nu mouse xenografted with human HCT116 cells expressing KRAS mutant assessed as body weight loss at 40 mg/kg, po bid administered for 15 days; type: organism-based, HCT-116; settings: in vivo, 360 h; in short: as §1
[16] = Paradoxical activation of RAS/RAF/MEK signaling pathway in human HCT116 cells expressing wild type BRAF assessed as ERK phosphorylation at <100 nM; type: cell-based; settings: HCT-116
[17] = Paradoxical activation of RAS/RAF/MEK signaling pathway in human HCT116 cells expressing wild type BRAF assessed as ERK phosphorylation at >100 nM; type: cell-based; settings: HCT-116
HCT-116 [18] = assay: Antitumor activity against human HCT116 cells expressing KRAS mutant xenografted in athymic nu/nu mouse at 40 mg/kg, po bid administered for 15 days
[19] = Oral bioavailability in rat administered as suspension; type: ADME, organism-based; settings: in vivo
[20] = Clearance in iv dosed rat administered as suspension; type: ADME, organism-based; settings: in vivo

Chain of GTPase KRas (P01116 whole entry G13D): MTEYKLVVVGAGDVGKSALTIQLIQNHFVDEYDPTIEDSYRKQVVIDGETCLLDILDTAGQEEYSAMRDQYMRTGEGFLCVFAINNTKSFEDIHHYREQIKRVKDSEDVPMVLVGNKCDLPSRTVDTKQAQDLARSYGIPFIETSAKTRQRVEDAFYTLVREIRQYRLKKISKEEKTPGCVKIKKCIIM
Chain of RAF proto-oncogene serine/threonine-protein kinase (P04049 whole entry): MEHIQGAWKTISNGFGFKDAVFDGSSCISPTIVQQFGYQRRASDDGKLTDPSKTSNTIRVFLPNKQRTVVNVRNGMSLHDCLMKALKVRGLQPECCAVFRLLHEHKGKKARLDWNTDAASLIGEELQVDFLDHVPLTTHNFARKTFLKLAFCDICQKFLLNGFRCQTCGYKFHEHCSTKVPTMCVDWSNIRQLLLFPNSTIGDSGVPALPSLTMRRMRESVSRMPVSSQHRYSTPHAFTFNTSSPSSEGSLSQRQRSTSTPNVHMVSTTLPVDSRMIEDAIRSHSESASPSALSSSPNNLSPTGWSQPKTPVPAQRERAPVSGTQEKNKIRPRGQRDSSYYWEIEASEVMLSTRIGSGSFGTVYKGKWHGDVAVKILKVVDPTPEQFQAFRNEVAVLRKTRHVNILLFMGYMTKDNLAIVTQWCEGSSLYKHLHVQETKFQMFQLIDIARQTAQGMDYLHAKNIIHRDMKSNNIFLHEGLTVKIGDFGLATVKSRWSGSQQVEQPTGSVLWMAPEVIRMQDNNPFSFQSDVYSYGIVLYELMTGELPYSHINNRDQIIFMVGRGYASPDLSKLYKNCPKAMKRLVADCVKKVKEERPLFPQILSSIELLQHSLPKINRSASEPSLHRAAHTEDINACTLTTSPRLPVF
Chain of Vascular endothelial growth factor receptor 2 (P35968 whole entry): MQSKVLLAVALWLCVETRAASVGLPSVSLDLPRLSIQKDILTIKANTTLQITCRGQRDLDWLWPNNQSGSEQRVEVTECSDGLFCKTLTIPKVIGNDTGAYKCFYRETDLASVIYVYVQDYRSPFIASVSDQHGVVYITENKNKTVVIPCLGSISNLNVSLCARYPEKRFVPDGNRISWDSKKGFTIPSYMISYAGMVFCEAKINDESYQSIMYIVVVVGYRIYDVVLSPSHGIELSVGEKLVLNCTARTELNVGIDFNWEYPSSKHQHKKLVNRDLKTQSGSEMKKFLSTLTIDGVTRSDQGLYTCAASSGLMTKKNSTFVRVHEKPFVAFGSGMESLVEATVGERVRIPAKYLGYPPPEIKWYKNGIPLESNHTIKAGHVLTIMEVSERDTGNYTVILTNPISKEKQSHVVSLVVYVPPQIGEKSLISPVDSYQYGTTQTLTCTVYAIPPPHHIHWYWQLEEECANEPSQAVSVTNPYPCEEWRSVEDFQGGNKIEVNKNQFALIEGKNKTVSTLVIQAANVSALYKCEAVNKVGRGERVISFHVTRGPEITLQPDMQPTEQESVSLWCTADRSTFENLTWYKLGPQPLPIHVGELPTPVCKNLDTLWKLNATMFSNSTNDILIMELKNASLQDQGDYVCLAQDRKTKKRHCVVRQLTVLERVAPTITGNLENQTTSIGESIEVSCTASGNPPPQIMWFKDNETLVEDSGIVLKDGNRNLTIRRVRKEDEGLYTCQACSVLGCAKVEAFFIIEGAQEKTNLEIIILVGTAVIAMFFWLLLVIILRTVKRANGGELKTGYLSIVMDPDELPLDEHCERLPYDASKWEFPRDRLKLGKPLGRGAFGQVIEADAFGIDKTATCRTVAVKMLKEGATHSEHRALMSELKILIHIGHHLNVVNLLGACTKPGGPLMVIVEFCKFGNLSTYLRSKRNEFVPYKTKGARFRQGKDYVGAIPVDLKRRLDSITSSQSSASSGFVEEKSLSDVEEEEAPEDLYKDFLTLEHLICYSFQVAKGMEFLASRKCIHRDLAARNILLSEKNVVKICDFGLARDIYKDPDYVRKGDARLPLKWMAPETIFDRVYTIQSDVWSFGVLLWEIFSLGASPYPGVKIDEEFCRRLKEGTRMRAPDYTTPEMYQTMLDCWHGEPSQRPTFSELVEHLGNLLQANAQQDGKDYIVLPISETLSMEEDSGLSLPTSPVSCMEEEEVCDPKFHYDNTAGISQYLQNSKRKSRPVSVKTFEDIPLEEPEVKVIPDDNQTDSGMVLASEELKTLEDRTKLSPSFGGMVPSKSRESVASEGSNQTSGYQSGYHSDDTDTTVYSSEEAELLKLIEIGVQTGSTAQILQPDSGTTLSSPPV
T1 sequence (P15056 2-766 V600E limits assumed): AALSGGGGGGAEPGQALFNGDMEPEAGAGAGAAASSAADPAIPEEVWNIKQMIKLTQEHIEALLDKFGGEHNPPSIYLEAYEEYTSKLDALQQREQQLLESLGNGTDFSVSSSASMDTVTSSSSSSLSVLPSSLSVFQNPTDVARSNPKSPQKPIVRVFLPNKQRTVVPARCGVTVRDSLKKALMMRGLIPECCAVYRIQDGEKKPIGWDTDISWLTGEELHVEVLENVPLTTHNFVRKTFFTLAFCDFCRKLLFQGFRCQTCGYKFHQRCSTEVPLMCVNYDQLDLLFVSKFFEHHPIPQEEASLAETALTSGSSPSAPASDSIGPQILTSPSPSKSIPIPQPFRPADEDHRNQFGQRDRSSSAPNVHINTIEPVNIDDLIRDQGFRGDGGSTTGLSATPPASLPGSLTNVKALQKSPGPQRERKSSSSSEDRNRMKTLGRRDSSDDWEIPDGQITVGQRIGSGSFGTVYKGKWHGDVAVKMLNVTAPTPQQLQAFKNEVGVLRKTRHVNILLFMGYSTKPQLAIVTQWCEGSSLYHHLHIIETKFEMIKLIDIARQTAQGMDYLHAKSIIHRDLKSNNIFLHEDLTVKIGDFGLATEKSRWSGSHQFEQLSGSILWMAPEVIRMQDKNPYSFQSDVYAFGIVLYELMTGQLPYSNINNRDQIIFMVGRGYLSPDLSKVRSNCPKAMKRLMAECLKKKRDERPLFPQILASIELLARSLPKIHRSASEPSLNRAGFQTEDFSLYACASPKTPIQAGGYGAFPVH
Chain of Serine/threonine-protein kinase B-raf (Homo sapiens, UniProt P15056) (P15056 whole entry): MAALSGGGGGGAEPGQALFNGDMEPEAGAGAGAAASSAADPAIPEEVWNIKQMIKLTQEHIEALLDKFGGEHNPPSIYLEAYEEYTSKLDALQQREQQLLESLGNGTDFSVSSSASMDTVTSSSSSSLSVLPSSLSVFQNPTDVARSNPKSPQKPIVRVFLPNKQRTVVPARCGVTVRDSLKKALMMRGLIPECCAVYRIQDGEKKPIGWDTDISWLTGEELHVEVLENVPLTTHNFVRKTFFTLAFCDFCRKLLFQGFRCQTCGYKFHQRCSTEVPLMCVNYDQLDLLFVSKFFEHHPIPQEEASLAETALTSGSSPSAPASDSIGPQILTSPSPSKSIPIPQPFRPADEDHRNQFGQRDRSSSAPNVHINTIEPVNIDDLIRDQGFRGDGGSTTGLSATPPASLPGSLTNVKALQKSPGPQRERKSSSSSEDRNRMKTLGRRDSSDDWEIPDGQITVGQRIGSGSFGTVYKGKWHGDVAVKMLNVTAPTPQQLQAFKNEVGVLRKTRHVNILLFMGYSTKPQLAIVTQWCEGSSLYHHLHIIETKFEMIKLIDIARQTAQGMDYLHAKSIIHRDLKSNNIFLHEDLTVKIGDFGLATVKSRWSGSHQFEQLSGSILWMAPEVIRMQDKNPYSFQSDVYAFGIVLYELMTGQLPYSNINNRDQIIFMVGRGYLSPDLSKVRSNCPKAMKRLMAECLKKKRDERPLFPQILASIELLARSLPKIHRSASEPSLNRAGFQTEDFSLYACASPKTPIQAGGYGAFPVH

| SMILES | IC50 [1] [nM] | IC50 [2] [nM] | IC50 [3] [nM] | IC50 [4] [nM] | IC50 (GTPase KRas) [nM] | IC50 [5] [nM] | IC50 [6] [nM] | IC50 (A-375 [7]) [nM] | IC50 (HCT-116 [8]) [nM] | also measured |
| --- | --- | --- | --- | --- | --- | --- | --- | --- | --- | --- |
| CNc1ncc2cc(-c3ccc(F)c(NC(=O)NCCC(C)(C)C)c3)c(C)nc2n1 | 7.6 | 18 | 2.8 | 110 | 48 | 750 | > 20000 | 26 | 280 | – |
| CNc1cc2nc(C)c(-c3cc(NC(=O)NCCC(C)(C)C)ccc3C)cc2cn1 | 4.3 | 27 | 6.7 | 140 | 270 | – | > 20000 | 35 | 510 | – |
| CNc1cc2nc(C)c(-c3cc(NC(=O)NC[C@@H](O)C(C)(C)C)c(F)cc3C)cc2cn1 | 7.7 | 39 | 7.2 | 22 | 160 | 750 | 15000 | 10 | 174 | Activity (Mus musculus [9]): 3.1 µM; inhibition (Mus musculus [10]; A-375): Dose-dependent effect; ED50 (Mus musculus [10]; A-375, po): 1.7 mg/kg; ED80 (Mus musculus [10]; A-375, po): 5.7 mg/kg; inhibition (Mus musculus [11]): Dose-dependent effect; INH (Mus musculus [12]): 7661 ng/mL; Activity (A-375 [13]): Active; Activity (Mus musculus [14]): Non-toxic; Activity (Mus musculus [15]): Non-toxic; Activity [16]: Active; Activity [17]: inactive; Activity (HCT-116 [18]): Active |
| Cc1cc(F)c(NC(=O)NCCC(C)(C)C)cc1-c1cc2cnc(N)nc2nc1C | 7.9 | – | – | – | – | 540 | – | 33 | 190 | – |
| CNc1cc2nc(C)c(-c3cc(NC(=O)NCCC(C)(C)C)c(F)cc3C)cc2cn1 | 18 | 28 | 5.6 | 47 | 120 | 170 | 5900 | 11 | 320 | bioavailability [19]: 30%; clearance [20]: 3.36 mL/min/kg |
| CNc1cc2nc(C)c(-c3ccc(F)c(NC(=O)NCCC(C)(C)C)c3)cc2cn1 | 3 | 8.4 | 1.6 | 82 | 46 | 33 | > 20000 | 40 | 160 | – |
